Screening data as filed in PubChem BioAssay.
NR2E3 ag-1: activates human photoreceptor nuclear receptor NR2E3; 320,000 compounds, 0.12% hits; inhibition of corepressor binding, % at 4.78 µM; GST-NR2E3/biotin-RetCOR TR-FRET, 1536-well; Q9Y5X4;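 active means percent inhibition above the cutoff of mean plus 3 SD of all tested compounds, set per screening campaign, cut at about 20% in these data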;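 further: 0% = DMSO wells and 100% = biotin wells as full block of FRET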
Target sequence (Q9Y5X4 whole entry, looked up): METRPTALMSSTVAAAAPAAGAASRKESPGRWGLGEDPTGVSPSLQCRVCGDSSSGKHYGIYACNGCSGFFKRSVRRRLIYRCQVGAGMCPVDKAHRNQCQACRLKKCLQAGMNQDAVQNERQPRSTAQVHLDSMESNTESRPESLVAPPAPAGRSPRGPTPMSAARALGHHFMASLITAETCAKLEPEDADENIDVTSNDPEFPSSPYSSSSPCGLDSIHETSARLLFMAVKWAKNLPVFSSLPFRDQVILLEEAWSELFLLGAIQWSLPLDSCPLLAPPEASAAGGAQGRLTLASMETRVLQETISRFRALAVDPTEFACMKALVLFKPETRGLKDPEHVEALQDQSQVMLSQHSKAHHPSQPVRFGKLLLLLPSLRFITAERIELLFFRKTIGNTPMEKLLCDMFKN
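Test system: GST-NR2E3 and biotin-RetCOR proteins | Quantity: 1.35 nM GST-tagged NR2E3 final | Medium: Tris pH 7.5 | Also added: 7 nM biotin-RetCOR | Dosing: Compound at 4.8 µM, single dose | Timing: 5 h at 4 °C | Detection: Time-resolved FRET | Read-out basis: Percent inhibition | Benchmarks: Biotin wells as high control, 0.6% DMSO wells as low control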
NR2E3 ag-2: human photoreceptor-specific nuclear receptor agonism; inhibition of corepressor binding, % at 3.98 µM; CHO-S Gal4-NCOR/VP16-NR2E3 two-hybrid, luciferase; Q9Y5X4; 360,000 compounds, 0.35% hits;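 active means inhibition above the mean of all tested compounds plus 3 SD, cut at about 70% in these data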;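 further: 0% = DMSO with NR2E3 transfected cells and 100% = cells lacking NR2E3 construct; higher means lower luciferase signal from less NR2E3 corepressor binding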
DAX1 inh-1: NR0B1 (DAX1) inhibition; AID 504766; inhibition, % at 6.75 µM; 340,000 compounds, 0.99% hits; P51843; HEK293 Gal4-DAX1 luciferase reporter, luminescence;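 active means inhibition above the mean over all tested compounds plus 3 SD, cut at about 4.2% in these data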;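 further: 0% = DAX1-transfected cells with DMSO and 100% = empty-vector control cells with DMSO; inhibition shows as a rise in luminescence from relieved DAX1 repression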
Target sequence (P51843 207-470 limits assumed): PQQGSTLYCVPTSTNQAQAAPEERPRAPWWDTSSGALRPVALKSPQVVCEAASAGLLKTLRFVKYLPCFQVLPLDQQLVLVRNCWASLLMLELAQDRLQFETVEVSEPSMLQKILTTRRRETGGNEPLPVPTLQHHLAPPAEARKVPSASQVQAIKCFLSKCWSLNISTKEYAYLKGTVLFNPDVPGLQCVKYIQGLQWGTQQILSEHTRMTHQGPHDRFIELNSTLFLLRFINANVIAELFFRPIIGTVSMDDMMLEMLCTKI
GASC-1 inh: blocks human GASC-1 demethylase activity | GST-JMJD2C(1-420) H3K9me3 demethylation, DELFIA europium | 330,000 compounds, 0.069% hits | inhibition, % at 2.35 µM | Q9H3R0;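 active means more than half of a compound's replicate wells show inhibition beyond 50%, single wells judged on their own value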;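 further: signal counts dimethyl H3K9 product captured on neutravidin plate; 0% = median of DMSO wells and 100% = 0.3 times that DMSO median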
DAX1 inh-2: inhibitors of DAX1 repression of SF-1 activated StAR promoter; HEK293T StAR-luciferase reporter, SF-1/DAX-1 repression relief; inhibition, % at 6.8 µM; 370,000 compounds, 1.1% hits; AID 652010;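 active means inhibition above the mean over all tested compounds plus 3 SD, cut at about 3.6% in these data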;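 further: 0% = DAX-1 cells with DMSO and 100% = cells lacking DAX-1 with DMSO; higher inhibition means more luminescence from relief of DAX-1 repression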
SMARCA2 act: activators of SMARCA2 function; 370,000 compounds, 1% hits; MG213 cells, MMTV-luciferase reporter, dexamethasone, overnight; activation, % at 9.1 µM; in the data active means activation above about 7.8%;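 further: 0% = vehicle wells and 100% = reference activator wells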
SMARCA2 conf: SMARCA2 activation, confirmation screen. shares compounds with SMARCA2 act. MG213 cells, MMTV-luciferase with dexamethasone, luminescence, overnight; MG213 cells expressing E1A, Rb sequestered; DMSO wells 0%, reference activator 100%. activation, % at 9.1 µM. 3,500 compounds, 30% hits. AID 652260;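 active means activation above its plate's cutoff, the mean activation of tested wells plus 3 SD, cut at about 7.9% in these data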
VP16 Luc act: counter-screen for SMARCA2 activators: GAL4-VP16 luciferase reporter activation; 3,500 compounds, 41% hits; activation, % at 9.1 µM; HEK293 GAL4-VP16 pG5luc reporter, luciferase luminescence; scaled: DMSO wells 0%, SAHA wells 100%; AID 686939; shares compounds with SMARCA2 act;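 active means activation above the solvent-only control well mean plus 3 SD, averaged across control plates, cut at about 5.2% in these data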
The depositor's hits bear a star. Most compounds without a hit are left out; they make up all but 3.2% or so of the library.

How did CCCS(=O)(=O)Nc1ccc(Nc2c3ccccc3nc3ccccc23)c(OC)c1 do in these assays?
NR2E3 ag-2: 14; DAX1 inh-1: -4; DAX1 inh-2: -6; SMARCA2 act: 15*; SMARCA2 conf: 24*; VP16 Luc act: 3

What do the screens show for `Cn1c(=O)c2nc(Cl)c(-c3ccccc3)nc2n(C)c1=O`?
NR2E3 ag-1: 2; NR2E3 ag-2: -14; DAX1 inh-1: 2; GASC-1 inh: -5; DAX1 inh-2: 0; SMARCA2 act: -1

What do the screens show for `COc1ccccc1NC(=O)CSc1nnc(-c2ccncc2)o1`?
NR2E3 ag-1: -1; NR2E3 ag-2: -17; DAX1 inh-1: 1; GASC-1 inh: -20; DAX1 inh-2: 0; SMARCA2 act: -1

How did C/C(Cn1cnc([N+](=O)[O-])n1)=N\NC(=O)c1ccc(F)cc1 do in these assays?
NR2E3 ag-1: 1; NR2E3 ag-2: -8; DAX1 inh-1: -2; GASC-1 inh: 19; DAX1 inh-2: 1; SMARCA2 act: -2

Results for CC(=O)c1ccc(NC(=O)[C@@H]2CCCN2C2=NS(=O)(=O)c3ccccc32)cc1 ?
NR2E3 ag-1: -2; NR2E3 ag-2: 7; DAX1 inh-1: -1; GASC-1 inh: -6; DAX1 inh-2: 1; SMARCA2 act: -1

How did COc1ccc(Cc2c(-c3ccc(F)cc3)nc3ccc(C)cn23)c(C)c1 do in these assays?
DAX1 inh-2: 2; SMARCA2 act: 9.6*; SMARCA2 conf: 2; VP16 Luc act: 6.4*

How did CCCOc1ccc(C(=O)NNC(=S)NC(=O)c2cccs2)cc1 do in these assays?
NR2E3 ag-1: 1; NR2E3 ag-2: 24; DAX1 inh-1: 0; GASC-1 inh: -1; DAX1 inh-2: -1; SMARCA2 act: 13*; SMARCA2 conf: 3; VP16 Luc act: 0

What do the screens show for `O=C(CCSCc1ccccc1F)N1CCN(c2ccccn2)CC1`?
NR2E3 ag-1: 2; NR2E3 ag-2: -72; DAX1 inh-1: 2; GASC-1 inh: 1; DAX1 inh-2: 1; SMARCA2 act: 12*; SMARCA2 conf: 6; VP16 Luc act: 5.7*

How did OCCN(Cc1ccccc1)Cc1ccc(Cl)cc1Cl do in these assays?
NR2E3 ag-1: 3; NR2E3 ag-2: -3; DAX1 inh-1: 0; GASC-1 inh: -2; DAX1 inh-2: 0; SMARCA2 act: 8.2*; SMARCA2 conf: -3; VP16 Luc act: -1

Results for O=C(CC1NC2CCCCC2NC1=O)Nc1ccc2c(c1)OCO2 (stereo not drawn) ?
NR2E3 ag-1: 0; NR2E3 ag-2: -4; DAX1 inh-1: 2; GASC-1 inh: -12; DAX1 inh-2: 0; SMARCA2 act: 11*; SMARCA2 conf: -1; VP16 Luc act: 0

Results for CCOC(=O)c1cnc(SCc2ccc(C)cc2)nc1N ?
NR2E3 ag-1: 3; NR2E3 ag-2: -88; DAX1 inh-1: 1; GASC-1 inh: 10; DAX1 inh-2: 1; SMARCA2 act: 2

Results for CC(C)C[C@@H](CO)N1Cc2nnn(Cc3ccccc3)c2-c2ccccc2S1(=O)=O ?
DAX1 inh-2: -1; SMARCA2 act: -4

Results for O=C(NN=C1CCCCCC1)c1ccc2c(c1)OCO2 ?
NR2E3 ag-1: 3; NR2E3 ag-2: -54; DAX1 inh-1: 2; GASC-1 inh: -22; DAX1 inh-2: 0; SMARCA2 act: 10*; SMARCA2 conf: 3; VP16 Luc act: 4

How did COc1ccc(-c2cc(=O)oc3c(C)c(OCC(=O)Nc4cccnc4)ccc23)cc1 do in these assays?
NR2E3 ag-1: 2; NR2E3 ag-2: -15; DAX1 inh-1: 0; GASC-1 inh: 41; DAX1 inh-2: -1; SMARCA2 act: -1

How did CCOc1cccc(-c2nnc(SCC(=O)Nc3ccc4c(c3)OCO4)n2N)c1 do in these assays?
DAX1 inh-2: -2; SMARCA2 act: -5

How did COc1ccc([C@H]2CC(=O)C=C(c3ccc4c(c3)OCCO4)C2)cc1 do in these assays?
NR2E3 ag-1: 6; NR2E3 ag-2: -41; DAX1 inh-1: 1; GASC-1 inh: 1; DAX1 inh-2: 0; SMARCA2 act: 8.3*; SMARCA2 conf: 2; VP16 Luc act: 2

Results for CCNc1nc(NCC)nc(SCCOc2ccc(C)cc2)n1 ?
NR2E3 ag-1: 3; NR2E3 ag-2: -7; DAX1 inh-1: -3; GASC-1 inh: -4; DAX1 inh-2: -1; SMARCA2 act: 9.6*; SMARCA2 conf: 1; VP16 Luc act: 5

How did O=C(c1ccco1)N1CCN(Cc2c(F)cccc2Cl)CC1 do in these assays?
NR2E3 ag-1: 1; NR2E3 ag-2: -12; DAX1 inh-1: 0; GASC-1 inh: -3; DAX1 inh-2: 1; SMARCA2 act: 8.8*; SMARCA2 conf: 7; VP16 Luc act: 7.9*

How did O=C(Nc1ccc2c(c1)OCCO2)N1CCOCC1 do in these assays?
NR2E3 ag-1: -4; NR2E3 ag-2: 24; DAX1 inh-1: 0; GASC-1 inh: -43; DAX1 inh-2: 2; SMARCA2 act: 9.7*; SMARCA2 conf: 0; VP16 Luc act: 3

Results for C[C@@H]1[C@@H](c2ccccc2)c2cc3ccccc3nc2C(=O)C[C@@H]1C(=O)N1CCCC1 ?
DAX1 inh-2: 0; SMARCA2 act: -1

How did CCOC(=O)[C@]12CCCC=C1N(Cc1ccc(OC)cc1)C(=O)[C@@H]2CC(=O)N1CCSCC1 do in these assays?
DAX1 inh-2: -1; SMARCA2 act: -1

Results for CSCc1nnc(NC(=O)c2ccc(S(=O)(=O)N(CC(C)C)CC(C)C)cc2)o1 ?
GASC-1 inh: 18

Results for COc1ccc(C(=O)CSc2nnc(-c3ccccc3)n2-c2ccc(Cl)cc2)cc1 ?
DAX1 inh-2: -1; SMARCA2 act: -2

How did Cc1cc(N/N=C\c2ccccc2)nc(-c2ccccc2O)n1 do in these assays?
NR2E3 ag-1: -1; NR2E3 ag-2: -34; DAX1 inh-1: -2; GASC-1 inh: 16; DAX1 inh-2: 0; SMARCA2 act: 13*; SMARCA2 conf: -2; VP16 Luc act: 3

Results for COc1ccc(S(=O)(=O)NC(C)C(=O)NCc2cccnc2)cc1Cl (stereo not drawn) ?
NR2E3 ag-1: 3; NR2E3 ag-2: -6; DAX1 inh-1: 1; GASC-1 inh: 1; DAX1 inh-2: 0; SMARCA2 act: 0

What do the screens show for `CCCCOCCCNC(=O)C[C@H]1C[C@@]2(C(=O)OC)C(=C[C@H](C3CCCC3)O[C@@H]2C)N(CCc2ccc(OC)c(OC)c2)C1=O`?
DAX1 inh-2: 1; SMARCA2 act: -2
